Laboratory results published in ChEMBL document CHEMBL3046081, “Phytotoxic effect, uptake, and transformation of biochanin A in selected weed species” (J Agric Food Chem, 2012).
Activity calls are given as the source filed them. The calls are words filed in the database; no cut-off is given here.

What was measured:
[1] = test system: Shoot; assay: Drug metabolism in Silene noctiflora shoot assessed as transformation to pratensein at 20 uM after 14 days measured per gm of dry weight by LC-MS analysis; format: ADME; conditions: 336 h
In short: (§1)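 Pregerminated seeds, 14 per container, transplanted onto 0.5% agar medium containing biochanin A. Grown at 24 ± 1 °C under a 16 h light/8 h dark photoperiod and harvested 14 days after transplanting. Roots and shoots collected separately, blotted, washed twice, then freeze-dried. Tissue extracted by ASE at 40 °C and analysed by LC-ESI-MS against commercial standards. Two replicates per treatment.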

[2] = test system: Shoot; assay: Drug uptake in Echinochloa crus-galli (barnyard grass) shoot at 20 uM after 14 days measured per gm of dry weight by LC-MS analysis; format: ADME; conditions: 336 h
In short: (§2)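 Pregerminated seeds (14 per container) were grown on 20 mL 0.5% agar medium containing biochanin A, at 24 ± 1 °C with a 16 h light/8 h dark cycle. There were two replicates per treatment: 14 containers for S. noctiflora, 9 for G. molle and E. crus-galli. At 14 days, roots and shoots were harvested separately, washed, blotted and freeze-dried. Extraction was ASE at 40 °C, 1600 psi, 3 cycles. Analysis was LC-ESI-MS SIM against standards.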

[3] = test system: Shoot; assay: Drug metabolism in Silene noctiflora shoot assessed as transformation to dihydrobiochanin A at 400 uM after 14 days measured per gm of dry weight by LC-MS analysis; format: ADME; conditions: 336 h; in short: as §1
[4] = test system: Shoot; assay: Drug metabolism in Geranium molle shoot assessed as transformation to sissotrin at 400 uM after 14 days measured per gm of dry weight by LC-MS analysis; format: ADME; conditions: 336 h; in short: as §1
[5] = test system: Shoot; assay: Drug metabolism in Silene noctiflora shoot assessed as transformation to genistein at 20 uM after 14 days measured per gm of dry weight by LC-MS analysis; format: ADME; conditions: 336 h; in short: as §1
[6] = test system: Root; assay: Drug metabolism in Echinochloa crus-galli (barnyard grass) root assessed as transformation to p-coumaric acid at 400 uM after 14 days measured per gm of dry weight by LC-MS analysis; format: ADME; conditions: 336 h; in short: as §1
[7] = test system: Root; assay: Drug metabolism in Geranium molle root assessed as transformation to sissotrin at 20 uM after 14 days measured per gm of dry weight by LC-MS analysis; format: ADME; conditions: 336 h; in short: as §1
[8] = test system: Root; assay: Drug metabolism in Silene noctiflora root assessed as transformation to sissotrin at 20 uM after 14 days measured per gm of dry weight by LC-MS analysis; format: ADME; conditions: 336 h; in short: as §1
[9] = test system: Amaranthus caudatus; assay: Phytotoxicity against Amaranthus caudatus assessed as root growth inhibition at 100 to 400 uM after 2 weeks by agar medium bioassay; format: functional, organism-based
In short: (§3)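 Agar bioassay with eight biochanin A doses (0–400 µM). Seeds were pregerminated 48 h at room temperature, then 10 seedlings were placed per Petri dish and grown 2 weeks at 24 ± 1 °C under a 16 h light/8 h dark cycle. […]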

[10] = test system: Shoot; assay: Drug metabolism in Geranium molle shoot assessed as transformation to dihydrobiochanin A at 400 uM after 14 days measured per gm of dry weight by LC-MS analysis; format: ADME; conditions: 336 h; in short: as §1
[11] = test system: Shoot; assay: Drug metabolism in Geranium molle shoot assessed as transformation to genistein at 400 uM after 14 days measured per gm of dry weight by LC-MS analysis; format: ADME; conditions: 336 h; in short: as §1
[12] = test system: Root; assay: Drug metabolism in Silene noctiflora root assessed as transformation to dihydrobiochanin A at 400 uM after 14 days measured per gm of dry weight by LC-MS analysis; format: ADME; conditions: 336 h; in short: as §1
[13] = test system: Shoot; assay: Drug metabolism in Echinochloa crus-galli (barnyard grass) shoot assessed as transformation to dihydrobiochanin A at 20 uM after 14 days measured per gm of dry weight by LC-MS analysis; format: ADME; conditions: 336 h; in short: as §1
[14] = test system: Shoot; assay: Drug metabolism in Silene noctiflora shoot assessed as transformation to genistein at 400 uM after 14 days measured per gm of dry weight by LC-MS analysis; format: ADME; conditions: 336 h; in short: as §1
[15] = test system: Shoot; assay: Drug uptake in Silene noctiflora shoot at 20 uM after 14 days measured per gm of dry weight by LC-MS analysis; format: ADME; conditions: 336 h; in short: as §2
[16] = test system: Shoot; assay: Drug metabolism in Echinochloa crus-galli (barnyard grass) shoot assessed as transformation to dihydrobiochanin A at 400 uM after 14 days measured per gm of dry weight by LC-MS analysis; format: ADME; conditions: 336 h; in short: as §1
[17] = test system: Shoot; assay: Drug uptake in Echinochloa crus-galli (barnyard grass) shoot at 400 uM after 14 days measured per gm of dry weight by LC-MS analysis; format: ADME; conditions: 336 h; in short: as §2
[18] = test system: Root; assay: Drug metabolism in Echinochloa crus-galli (barnyard grass) root assessed as transformation to dihydrobiochanin A at 20 uM after 14 days measured per gm of dry weight by LC-MS analysis; format: ADME; conditions: 336 h; in short: as §1
[19] = test system: Root; assay: Drug uptake in Echinochloa crus-galli (barnyard grass) root at 400 uM after 14 days measured per gm of dry weight by LC-MS analysis; format: ADME; conditions: 336 h; in short: as §2
[20] = test system: Root; assay: Drug metabolism in Echinochloa crus-galli (barnyard grass) root assessed as transformation to sissotrin at 20 uM after 14 days measured per gm of dry weight by LC-MS analysis; format: ADME; conditions: 336 h; in short: as §1
[21] = test system: Shoot; assay: Drug metabolism in Silene noctiflora shoot assessed as transformation to pratensein at 400 uM after 14 days measured per gm of dry weight by LC-MS analysis; format: ADME; conditions: 336 h; in short: as §2
[22] = test system: Root; assay: Drug metabolism in Echinochloa crus-galli (barnyard grass) root assessed as transformation to genistein at 400 uM after 14 days measured per gm of dry weight by LC-MS analysis; format: ADME; conditions: 336 h; in short: as §1
[23] = test system: Root; assay: Drug metabolism in Geranium molle root assessed as transformation to p-coumaric acid at 400 uM after 14 days measured per gm of dry weight by LC-MS analysis; format: ADME; conditions: 336 h; in short: as §1
[24] = test system: Shoot; assay: Drug metabolism in Geranium molle shoot assessed as transformation to pratensein at 20 uM after 14 days measured per gm of dry weight by LC-MS analysis; format: ADME; conditions: 336 h; in short: as §1
[25] = test system: Root; assay: Drug metabolism in Geranium molle root assessed as transformation to dihydrobiochanin A at 20 uM after 14 days measured per gm of dry weight by LC-MS analysis; format: ADME; conditions: 336 h; in short: as §1
[26] = test system: Shoot; assay: Drug metabolism in Echinochloa crus-galli (barnyard grass) shoot assessed as transformation to genistein at 20 uM after 14 days measured per gm of dry weight by LC-MS analysis; format: ADME; conditions: 336 h; in short: as §1
[27] = test system: Root; assay: Drug uptake in Geranium molle root at 20 uM after 14 days measured per gm of dry weight by LC-MS analysis; format: ADME; conditions: 336 h; in short: as §2
[28] = test system: Shoot; assay: Drug uptake in Geranium molle shoot at 20 uM after 14 days measured per gm of dry weight by LC-MS analysis; format: ADME; conditions: 336 h; in short: as §2
[29] = test system: Shoot; assay: Drug metabolism in Geranium molle shoot assessed as transformation to p-coumaric acid at 400 uM after 14 days measured per gm of dry weight by LC-MS analysis; format: ADME; conditions: 336 h; in short: as §1
[30] = test system: Shoot; assay: Drug metabolism in Geranium molle shoot assessed as transformation to genistein at 20 uM after 14 days measured per gm of dry weight by LC-MS analysis; format: ADME; conditions: 336 h; in short: as §1
[31] = test system: Root; assay: Drug metabolism in Geranium molle root assessed as transformation to genistein at 400 uM after 14 days measured per gm of dry weight by LC-MS analysis; format: ADME; conditions: 336 h; in short: as §1
[32] = test system: Root; assay: Drug metabolism in Geranium molle root assessed as transformation to p-coumaric acid at 20 uM after 14 days measured per gm of dry weight by LC-MS analysis; format: ADME; conditions: 336 h; in short: as §1
[33] = test system: Lolium perenne; assay: Phytotoxicity against Lolium perenne (perennial ryegrass) assessed as root growth inhibition at 100 to 400 uM after 2 weeks by agar medium bioassay; format: functional, organism-based; in short: as §3
[34] = test system: Root; assay: Drug metabolism in Silene noctiflora root assessed as transformation to dihydrobiochanin A at 20 uM after 14 days measured per gm of dry weight by LC-MS analysis; format: ADME; conditions: 336 h; in short: as §1

COc1ccc(-c2coc3cc(O)cc(O)c3c2=O)cc1 [BIOCHANIN]
Drug metabolism [1]: 0.1 µmol
Drug uptake [2]: 0.05 µmol
Drug metabolism [3]: 0.02 µmol
Drug metabolism [4]: 2.41 µmol
Drug metabolism [5]: 0.24 µmol
Drug metabolism [6]: 0.11 µmol
Drug metabolism [7]: 36.06 µmol
Drug metabolism [8]: 1.72 µmol
Activity [9]: inactive
Drug metabolism [10]: 0.02 µmol
Drug metabolism [11]: 0.12 µmol
Drug metabolism [12]: 0.07 µmol
Drug metabolism [13]: 0 µmol
Drug metabolism [14]: 0.15 µmol
Drug uptake [15]: 0.76 µmol
Drug metabolism [16]: 0.27 µmol
Drug uptake [17]: 0.67 µmol
Drug metabolism [18]: 0.05 µmol
Drug uptake [19]: 2.13 µmol
Drug metabolism [20]: 0.48 µmol
Drug metabolism [21]: 0.06 µmol
Drug metabolism [22]: 0.12 µmol
Drug metabolism [23]: 0.05 µmol
Drug metabolism [24]: 0.02 µmol
Drug metabolism [25]: 0.38 µmol
Drug metabolism [26]: 0.28 µmol
Drug uptake [27]: 9.93 µmol
Drug uptake [28]: 1 µmol
Drug metabolism [29]: 0.03 µmol
Drug metabolism [30]: 0.09 µmol
Drug metabolism [31]: 0.08 µmol
Drug metabolism [32]: 0.06 µmol
Activity [33]: inactive
Drug metabolism [34]: 0.01 µmol
